Assay results gathered from unrelated publications.
Target: Casein kinase II subunit alpha (CSNK2A1, Homo sapiens, UniProt P68400)

With `O=C(c1ccc(Nc2ncc(Cl)c(-c3ccc(Cl)s3)n2)cc1)N1CCC(N2CCCC2)CC1` the remaining binding was 0.9% (binding, competition with immobilised ligand; 1 µM).
`O=C1NC(c2ccccn2)Sc2ccccc21` (stereo not drawn) gave a remaining binding of 61% (cell-free assay, competition with immobilised ligand; 1 µM).
`CN(C)c1nccc(-c2cnn3ncccc23)n1` gave a remaining binding of 39% (binding; 1 µM).
With `O=C(NCC1CCOCC1)c1n[nH]cc1NC(=O)c1c(F)cccc1F` the remaining binding was 59% (binding, competition with immobilised ligand; 1 µM).
With `CCN1CCN(Cc2ccc(C(=O)Nc3ccc(C)c(Oc4ccc5c(c4)CC(=O)N5)c3)cc2C(F)(F)F)CC1` the remaining binding was 100% (binding, competition with immobilised ligand; 1 µM).
`Nc1ncc2c(n1)-c1c([nH]c3ccc(C#CC4CC4)cc13)CCCC2` gave a remaining binding of 79% (binding, competition with immobilised ligand; 1 µM).
For `Cc1cc(-n2nc(Cc3cc(F)cc(C(F)(F)F)c3)nc2C)ccc1C(N)=O`, the remaining binding was 100% (cell-free assay, competition with immobilised ligand; 1 µM).
`c1cnn2ncc(-c3ccnc(N4CCC45COC5)n3)c2c1` gave a remaining binding of 40% (binding; 1 µM).
The remaining binding of `O=S(=O)(NC1CCC(c2cc(F)ccc2F)(S(=O)(=O)c2ccc(Cl)cc2)CC1)C(F)(F)F` (stereo not drawn) is reported as 85% (cell-free assay, competition with immobilised ligand; 1 µM).
For `O=C(NCCCN1CCOCC1)c1ccc(Nc2nccc(-c3cc4ccccc4s3)n2)cc1`, the remaining binding was 37% (binding, competition with immobilised ligand; 1 µM).
`Cn1nc(C(F)(F)F)cc1-c1cnc(N2CCc3cc(S(=O)(=O)Nc4c(F)cc(Cl)cc4F)cc(N4CCCC4=O)c32)nc1` has a remaining binding of 65% (cell-free assay, competition with immobilised ligand; 1 µM).
`CN(C)c1ncc(F)c(-c2cnn3ncccc23)n1` has a remaining binding of 100% (binding; 1 µM).
`CC1=C(C#N)[C@@H](c2ccc3[nH]nc(C)c3c2)C(C#N)=C(c2ccc(Cl)cc2)N1` gave a remaining binding of 100% (cell-free assay, competition with immobilised ligand; 1 µM).
For `COc1ccnn2ncc(-c3ccnc(N(C)C)n3)c12`, the remaining binding was 74% (binding; 1 µM).
With `CSc1cccnc1N1CCN(Cc2nc3ccccc3[nH]2)CC1` the remaining binding was 81% (cell-free assay, competition with immobilised ligand; 1 µM).
For `O=C(c1ccc(Nc2ncc(Cl)c(-c3cc4ccccc4s3)n2)cc1)N1CCC(N2CCCC2)CC1`, the remaining binding was 0.9% (binding, competition with immobilised ligand; 1 µM).
For `C[C@@H]1CCN(c2nccc(-c3cnn4ncccc34)n2)C1`, the remaining binding was 89% (binding; 1 µM).
With `CNC(=O)[C@@H]1CC[C@@H](n2c(-c3ccc4cnccc4c3)nc3ccc(C(=O)NCc4cccc(C(N)=O)c4)cc32)C1` the remaining binding was 94% (binding, competition with immobilised ligand; 1 µM).
The remaining binding of `N[C@H]1CCN(c2nccc(-c3cnn4ncccc34)n2)C1` is reported as 89% (binding; 1 µM).
With `COc1cnc(Nc2cccc(S(N)(=O)=O)c2)nc1N1CCN(c2ccccc2)CC1` the remaining binding was 71% (binding, competition with immobilised ligand; 1 µM).
The remaining binding of `COc1ncc2cc3ccccc3nc2c1C#N` is reported as 92% (cell-free assay, competition with immobilised ligand; 5 µM).
